# In ChEMBL document CHEMBL3792373, “Anti-methicillin resistant Staphylococcus aureus activity, synergism with oxacillin and molecular docking studies of metronidazole-triazole hybrids” (Eur J Med Chem, 2016):
# Legend:
# [1] = test system: Staphylococcus aureus; assay: Antimicrobial activity against methicillin-resistant Staphylococcus aureus isolate 4a after 24 hrs by agar plate dilution method in presence of oxacillin (1:1); type: functional
# Procedure, shortened: (§1)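 Test compound and oxacillin mixed 1:1, each at 32 µg/mL in the mixture, then serially diluted into agar plates. Clinical MRSA isolates at McFarland 0.5 in water were spotted onto the plates and incubated 24 h at 37 °C. Growth was read as white spots. NCTC 6571 S. aureus served as the dilution-series control.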
# [2] = test system: Staphylococcus aureus; assay: Antimicrobial activity against methicillin-resistant Staphylococcus aureus isolate 8a after 24 hrs by agar plate dilution method in presence of oxacillin (1:1); type: functional
# Procedure, shortened: (§2)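 Clinical MRSA isolates, from axilla/nasal swabs and identified by mannitol salt agar, Gram stain and coagulase test. […] Inoculum adjusted to McFarland 0.5 in water. Plates incubated 24 h at 37 °C and scored for growth spots. Dilution series quality-controlled with S. aureus NCTC 6571. Combination lines used a 1:1 mixture with oxacillin.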
# [3] = test system: Staphylococcus aureus; assay: Antimicrobial activity against methicillin-resistant Staphylococcus aureus isolate 10a after 24 hrs by agar plate dilution method in presence of oxacillin (1:1); type: functional; procedure, shortened: as §1
# [4] = test system: Staphylococcus aureus; assay: Antimicrobial activity against methicillin-resistant Staphylococcus aureus isolate 11a after 24 hrs by agar plate dilution method in presence of oxacillin (1:1); type: functional; procedure, shortened: as §1
# [5] = test system: Staphylococcus aureus; assay: Antimicrobial activity against methicillin-resistant Staphylococcus aureus isolate 14a after 24 hrs by agar plate dilution method in presence of oxacillin (1:1); type: functional; procedure, shortened: as §1
# [6] = test system: Staphylococcus aureus; assay: Antimicrobial activity against methicillin-resistant Staphylococcus aureus isolate 15a after 24 hrs by agar plate dilution method in presence of oxacillin (1:1); type: functional; procedure, shortened: as §1
# [7] = test system: Staphylococcus aureus; assay: Antimicrobial activity against methicillin-resistant Staphylococcus aureus isolate 17a after 24 hrs by agar plate dilution method in presence of oxacillin (1:1); type: functional; procedure, shortened: as §1
# [8] = test system: Staphylococcus aureus; assay: Antimicrobial activity against methicillin-resistant Staphylococcus aureus isolate 19a after 24 hrs by agar plate dilution method in presence of oxacillin (1:1); type: functional; procedure, shortened: as §1
# [9] = test system: Staphylococcus aureus; assay: Antimicrobial activity against methicillin-resistant Staphylococcus aureus isolate 20a after 24 hrs by agar plate dilution method in presence of oxacillin (1:1); type: functional; procedure, shortened: as §1
# [10] = test system: Staphylococcus aureus; assay: Antimicrobial activity against methicillin-resistant Staphylococcus aureus isolate 26a after 24 hrs by agar plate dilution method in presence of oxacillin (1:1); type: functional; procedure, shortened: as §1
# [11] = test system: Staphylococcus aureus; assay: Bactericidal activity against methicillin-resistant Staphylococcus aureus isolate 1a assessed as reduction in colony counts at 32 ug/ml after 4 hrs by pour plate method (reference value: 6.14 +/- 0.456 log10CFU/ml); type: functional
# [12] = test system: Staphylococcus aureus; assay: Bactericidal activity against methicillin-resistant Staphylococcus aureus isolate 1a assessed as reduction in colony counts at 32 ug/ml after 8 hrs by pour plate method (reference value: 8.30 +/- 0.442 log10CFU/ml); type: functional
# [13] = test system: Staphylococcus aureus; assay: Bactericidal activity against methicillin-resistant Staphylococcus aureus isolate 1a assessed as reduction in colony counts at 32 ug/ml after 12 hrs by pour plate method (reference value: 10.12 +/- 0.428 log10CFU/ml); type: functional
# [14] = test system: Staphylococcus aureus; assay: Bactericidal activity against methicillin-resistant Staphylococcus aureus isolate 1a assessed as reduction in colony counts at 32 ug/ml after 20 hrs by pour plate method (reference value: 12.73 +/- 0.223 log10CFU/ml); type: functional
# [15] = test system: Staphylococcus aureus; assay: Bactericidal activity against methicillin-resistant Staphylococcus aureus isolate 1a assessed as reduction in colony counts at 32 ug/ml after 24 hrs by pour plate method (reference value: 12.64 +/- 0.224 log10CFU/ml); type: functional
# [16] = Cytotoxicity against human THP1 cells upto 50 uM treated 3 times per week for 14 days by MTT assay; type: cell-based; conditions: thp-1, 336 h
# [17] = test system: Staphylococcus aureus; assay: Bactericidal activity against methicillin-resistant Staphylococcus aureus isolate 1a assessed as reduction in colony counts at 32 ug/ml after 12 hrs by pour plate method in presence of oxacillin (1:1) (reference value: 10.12 +/- 0.428 log10CFU/ml); type: functional
# [18] = test system: Staphylococcus aureus; assay: Bactericidal activity against methicillin-resistant Staphylococcus aureus isolate 1a assessed as reduction in colony counts at 32 ug/ml after 20 hrs by pour plate method in presence of oxacillin (1:1) (reference value: 12.73 +/- 0.223 log10CFU/ml); type: functional
# [19] = test system: Staphylococcus aureus; assay: Bactericidal activity against methicillin-resistant Staphylococcus aureus isolate 1a assessed as reduction in colony counts at 32 ug/ml after 24 hrs by pour plate method in presence of oxacillin (1:1) (reference value: 12.64 +/- 0.224 log10CFU/ml); type: functional
# [20] = test system: Staphylococcus aureus; assay: Antimicrobial activity against methicillin-resistant Staphylococcus aureus isolate 2a after 24 hrs by agar plate dilution method; type: functional
# Procedure, shortened: (§3)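 Clinical MRSA isolates from axilla/nasal swabs, identified by mannitol salt agar, Gram stain and coagulase test. Agar plate dilution with compound series 0.03–128 µg/mL. Inoculum suspended in water to McFarland 0.5. Incubation 24 h at 37 °C. MIC read as the lowest level without white growth spots. Dilution series quality-controlled with S. aureus NCTC 6571.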
# [21] = test system: Staphylococcus aureus; assay: Antimicrobial activity against methicillin-resistant Staphylococcus aureus isolate 5a after 24 hrs by agar plate dilution method; type: functional; procedure, shortened: as §2
# [22] = test system: Staphylococcus aureus; assay: Antimicrobial activity against methicillin-resistant Staphylococcus aureus isolate 6a after 24 hrs by agar plate dilution method; type: functional; procedure, shortened: as §2
# [23] = test system: Staphylococcus aureus; assay: Antimicrobial activity against methicillin-resistant Staphylococcus aureus isolate 7a after 24 hrs by agar plate dilution method; type: functional; procedure, shortened: as §2
# [24] = test system: Staphylococcus aureus; assay: Antimicrobial activity against methicillin-resistant Staphylococcus aureus isolate 9a after 24 hrs by agar plate dilution method; type: functional; procedure, shortened: as §2
# [25] = test system: Staphylococcus aureus; assay: Antimicrobial activity against methicillin-resistant Staphylococcus aureus isolate 10a after 24 hrs by agar plate dilution method; type: functional; procedure, shortened: as §3
# [26] = test system: Staphylococcus aureus; assay: Antimicrobial activity against methicillin-resistant Staphylococcus aureus isolate 18a after 24 hrs by agar plate dilution method; type: functional; procedure, shortened: as §3
# [27] = test system: Staphylococcus aureus; assay: Antimicrobial activity against methicillin-resistant Staphylococcus aureus isolate 19a after 24 hrs by agar plate dilution method; type: functional; procedure, shortened: as §3
# [28] = test system: Staphylococcus aureus; assay: Antimicrobial activity against methicillin-resistant Staphylococcus aureus isolate 20a after 24 hrs by agar plate dilution method; type: functional; procedure, shortened: as §3
# [29] = test system: Staphylococcus aureus; assay: Antimicrobial activity against methicillin-resistant Staphylococcus aureus isolate 21a after 24 hrs by agar plate dilution method; type: functional; procedure, shortened: as §3
# [30] = test system: Staphylococcus aureus; assay: Antimicrobial activity against methicillin-resistant Staphylococcus aureus isolate 25a after 24 hrs by agar plate dilution method; type: functional; procedure, shortened: as §3
# [31] = test system: Staphylococcus aureus; assay: Antimicrobial activity against methicillin-resistant Staphylococcus aureus isolate 26a after 24 hrs by agar plate dilution method; type: functional; procedure, shortened: as §3
# [32] = test system: Staphylococcus aureus; assay: Antimicrobial activity against methicillin-resistant Staphylococcus aureus isolate 28a after 24 hrs by agar plate dilution method; type: functional; procedure, shortened: as §3
# [33] = test system: Staphylococcus aureus; assay: Antimicrobial activity against methicillin-resistant Staphylococcus aureus isolate 29a after 24 hrs by agar plate dilution method; type: functional; procedure, shortened: as §3
smiles,measurement,setting,value
Cc1ncc([N+](=O)[O-])n1CCn1cc(COc2c(Cl)cccc2Cl)nn1,MIC,[1],2 µg/mL
same,MIC,[2],1 µg/mL
same,MIC,[3],2 µg/mL
same,MIC,[4],1 µg/mL
same,MIC,[5],4 µg/mL
same,MIC,[6],4 µg/mL
same,MIC,[7],1 µg/mL
same,MIC,[8],2 µg/mL
same,MIC,[9],2 µg/mL
same,MIC,[10],4 µg/mL
same,Activity,[11],5.65 log10CFU/ml
same,Activity,[12],6.05 log10CFU/ml
same,Activity,[13],5.96 log10CFU/ml
same,Activity,[14],5.57 log10CFU/ml
same,Activity,[15],5.84 log10CFU/ml
same,Activity,[16],Non-toxic
same,Activity,[17],5.91 log10CFU/ml
same,Activity,[18],5.26 log10CFU/ml
same,Activity,[19],5.6 log10CFU/ml
same,MIC,[20],4 µg/mL
same,MIC,[21],4 µg/mL
same,MIC,[22],4 µg/mL
same,MIC,[23],4 µg/mL
same,MIC,[24],8 µg/mL
same,MIC,[25],> 128 µg/mL
same,MIC,[26],32 µg/mL
same,MIC,[27],32 µg/mL
same,MIC,[28],> 128 µg/mL
same,MIC,[29],4 µg/mL
same,MIC,[30],64 µg/mL
same,MIC,[31],64 µg/mL
same,MIC,[32],128 µg/mL
same,MIC,[33],128 µg/mL
